In brackets after ≈: the same amount, converted by molar mass.
What was measured:
[1] = Spermicidal activity in human sperms assessed as motility measured within 30 secs by phase contrast microscopy; assay type: functional, Sperm
Summary of the method: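 Liquefied human semen (0.05 mL) was added to 0.25 mL test solution and vortexed 10 s at low speed. Motile sperm were scored visually under phase contrast in five fields within 30 s; assays in triplicate; MEC = minimum effective concentration.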

Trichomonas vaginalis [2] = experiment: Antitrichomonas activity against trophozoite stage of Trichomonas vaginalis clinical isolate assessed as cell viability under anaerobic condition after 48 hrs by trypan blue exclusion assay; assay type: functional
Summary of the method: (§1)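 Log-phase T. vaginalis grown in TYM with 10% FCS, vitamin mix and penicillin/streptomycin at 37 °C. Compounds were made as 100 µg/mL DMSO stocks and serially diluted in TYM down to 0.1 µg/mL; DMSO/TYM served as vehicle. Parasites were incubated anaerobically at 37 °C, and viability was checked by trypan blue exclusion from 3 to 48 h. MIC = lowest concentration killing all cells by 48 h; each test was repeated three times.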

Candida parapsilosis = experiment: Antifungal activity against Candida parapsilosis ATCC 22019 after 48 hrs by broth microdilution method; assay type: functional; conditions: Lodderomyces parapsilosis, ATCC 22019, 48 h
Summary of the method: (§2)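 NCCLS broth microdilution in RPMI 1640 buffered with MOPS; starting inoculum 1–5 × 10^3 CFU/mL; plates incubated at 35 °C; MIC read after 48 h.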

Sporothrix schenckii = experiment: Antifungal activity against Sporothrix schenckii after 48 hrs by broth microdilution method; assay type: functional; summary of the method: as §2
Trichomonas vaginalis [3] = experiment: Antitrichomonas activity against metronidazole-resistant trophozoite stage of Trichomonas vaginalis ATCC 50143 assessed as cell viability under anaerobic condition after 48 hrs by trypan blue exclusion assay; assay type: functional; conditions: ATCC 50143, 48 h; summary of the method: as §1
[4] = tested on: Trichophyton mentagrophytes; experiment: Antifungal activity against Trichophyton mentagrophytes after 48 hrs by broth microdilution method; assay type: functional; summary of the method: as §2
Cryptococcus neoformans = experiment: Antifungal activity against Cryptococcus neoformans after 48 hrs by broth microdilution method; assay type: functional; summary of the method: as §2
Candida albicans = experiment: Antifungal activity against Candida albicans after 48 hrs by broth microdilution method; assay type: functional; summary of the method: as §2

Row | Structure (SMILES) | MEC [1] | MIC (Trichomonas vaginalis [2]) | MIC (Candida parapsilosis) | MIC (Sporothrix schenckii) | MIC (Trichomonas vaginalis [3]) | MIC [4] | MIC (Cryptococcus neoformans) | MIC (Candida albicans)
1 | N#CCCCN1CCN(C(=S)SCSC(=S)N2CCN(CCCC#N)CC2)CC1 | 0.5% |  |  |  |  |  |  | 
2 | CC(C)COC(=O)N1CCN(C(=S)SSC(=S)N2CCN(C(=O)OCC(C)C)CC2)CC1 | >1% | > 191 µM | > 95.6 µM | > 95.6 µM | > 191 µM | 95.6 µM (≈ 50 µg/mL) | > 95.6 µM | 95.6 µM (≈ 50 µg/mL)
3 | CCCCCCCCSC(=S)N1CCN(C(=S)SSC(=S)N2CCN(C(=S)SCCCCCCCC)CC2)CC1 | 1% | 89.4 µM (≈ 62.5 µg/mL) | > 71.5 µM | 35.7 µM (≈ 25 µg/mL) | > 143 µM | > 71.5 µM | 35.7 µM (≈ 25 µg/mL) | 35.7 µM (≈ 25 µg/mL)
4 | COc1ccccc1N1CCN(C(=S)SSC(=S)N2CCN(c3ccccc3OC)CC2)CC1 | 1% | > 186 µM | > 93.4 µM | 46.7 µM (≈ 25 µg/mL) | > 186 µM | 93.4 µM (≈ 50 µg/mL) | 23.3 µM (≈ 12.5 µg/mL) | 46.7 µM (≈ 25 µg/mL)
5 | O=C(c1ccccc1)N1CCN(C(=S)SSC(=S)N2CCN(C(=O)c3ccccc3)CC2)CC1 | 0.5% | > 188 µM | > 94.1 µM | > 94.1 µM | > 188 µM | > 94.1 µM | > 94.1 µM | 94.1 µM (≈ 49.9 µg/mL)
6 | CCCCCCCCCCSC(=S)N1CCN(C(=S)SSC(=S)N2CCN(C(=S)SCCCCCCCCCC)CC2)CC1 | 1% | > 132 µM | 66.2 µM (≈ 50 µg/mL) | 66.2 µM (≈ 50 µg/mL) | > 132 µM | > 66.2 µM | 33.1 µM (≈ 25 µg/mL) | 66.2 µM (≈ 50 µg/mL)
7 | CCCCSC(=S)N1CCN(C(=S)SSC(=S)N2CCN(C(=S)SCCCC)CC2)CC1 | >1% | > 170 µM | 42.5 µM (≈ 24.9 µg/mL) | 85.1 µM (≈ 50 µg/mL) | > 170 µM | 42.5 µM (≈ 24.9 µg/mL) | 85.1 µM (≈ 50 µg/mL) | > 85.1 µM
8 | S=C(SCCN1CCCCC1)N1CCN(C(=S)SSC(=S)N2CCN(C(=S)SCCN3CCCCC3)CC2)CC1 | 0.5% | > 143 µM | > 71.7 µM | > 71.7 µM | > 143 µM | > 71.7 µM | > 71.7 µM | > 71.7 µM
9 | CCCCCCSC(=S)N1CCN(C(=S)SSC(=S)N2CCN(C(=S)SCCCCCC)CC2)CC1 | 1% | > 155 µM | 77.7 µM (≈ 50 µg/mL) | 77.7 µM (≈ 50 µg/mL) | > 155 µM | > 77.7 µM | 38.8 µM (≈ 25 µg/mL) | 77.7 µM (≈ 50 µg/mL)
10 | S=C(SSC(=S)N1CCCCC1)N1CCCCC1 [BIS(PIPERIDINYLTHIOCARBONYL)DISULFIDE] | 1% | 155 µM (≈ 49.7 µg/mL) | 38.9 µM (≈ 12.5 µg/mL) | 38.9 µM (≈ 12.5 µg/mL) | 155 µM (≈ 49.7 µg/mL) | 19.4 µM (≈ 6.22 µg/mL) | 2.4 µM (≈ 0.769 µg/mL) | 9.7 µM (≈ 3.11 µg/mL)
11 | S=C(SSC(=S)N1CCN(C23CC4CC(CC(C4)C2)C3)CC1)N1CCN(C23CC4CC(CC(C4)C2)C3)CC1 | 1% | > 169 µM | 84.6 µM (≈ 50 µg/mL) | 84.6 µM (≈ 50 µg/mL) | > 169 µM | 84.6 µM (≈ 50 µg/mL) | 84.6 µM (≈ 50 µg/mL) | 84.6 µM (≈ 50 µg/mL)
12 | CCCCCCSC(=S)N1CCN(CCCC)CC1 | >1% |  |  |  |  |  |  | 
13 | OC(Cn1cncn1)(Cn1cncn1)c1ccc(F)cc1F [FLUCONAZOLE] |  |  | 0.39 µM (≈ 0.119 µg/mL) | 0.39 µM (≈ 0.119 µg/mL) |  | 0.39 µM (≈ 0.119 µg/mL) | 0.19 µM (≈ 0.0582 µg/mL) | 0.39 µM (≈ 0.119 µg/mL)
14 | CCCSC(=S)N1CCN(CCCC#N)CC1 | >1% |  |  |  |  |  |  | 
15 | CCCCCCSC(=S)N1CCN(CCCC#N)CC1 | >1% |  |  |  |  |  |  | 
16 | C=CCN1CCN(C(=S)SCCCCCC)CC1 | >1% |  |  |  |  |  |  | 
17 | S=C(SCCN1CCOCC1)N1CCN(C(=S)SSC(=S)N2CCN(C(=S)SCCN3CCOCC3)CC2)CC1 | 0.5% | > 142 µM | > 71.3 µM | > 71.3 µM | > 142 µM | > 71.3 µM | > 71.3 µM | > 71.3 µM
18 | C=CCN1CCN(C(=S)SCSC(=S)N2CCN(CC=C)CC2)CC1 | 1% |  |  |  |  |  |  | 
19 | S=C(SSC(=S)N(C1CCCCC1)C1CCCCC1)N(C1CCCCC1)C1CCCCC1 | >1% | > 194 µM | > 97.4 µM | 97.4 µM (≈ 50 µg/mL) | > 194 µM | 97.4 µM (≈ 50 µg/mL) | 24.3 µM (≈ 12.5 µg/mL) | 48.7 µM (≈ 25 µg/mL)

Row | Structure (SMILES) | MEC [1] | MIC (Trichomonas vaginalis [2]) | MIC (Candida parapsilosis) | MIC (Sporothrix schenckii) | MIC (Trichomonas vaginalis [3]) | MIC [4] | MIC (Cryptococcus neoformans) | MIC (Candida albicans)
20 | Cc1ccc(S(=O)(=O)N2CCN(C(=S)SSC(=S)N3CCN(S(=O)(=O)c4ccc(C)cc4)CC3)CC2)cc1 | >1% | > 153 µM | > 76.5 µM | 76.5 µM (≈ 48.3 µg/mL) | > 153 µM | 76.5 µM (≈ 48.3 µg/mL) | > 76.5 µM | > 76.5 µM
21 | CCCCCCCCCCCCCCCCN1CCN(C(=S)SSC(=S)N2CCN(CCCCCCCCCCCCCCCC)CC2)CC1 | 1% | > 129 µM | > 64.8 µM | 16.2 µM (≈ 12.5 µg/mL) | > 129 µM | 16.2 µM (≈ 12.5 µg/mL) | 64.8 µM (≈ 50 µg/mL) | 64.8 µM (≈ 50 µg/mL)
22 | C=CCN1CCN(C(=S)SCCSC(=S)N2CCN(CC=C)CC2)CC1 | 0.5% |  |  |  |  |  |  | 
23 | CCCCCCCSC(=S)N1CCN(C(=S)SSC(=S)N2CCN(C(=S)SCCCCCCC)CC2)CC1 | >1% | > 149 µM | 74.5 µM (≈ 50 µg/mL) | 74.5 µM (≈ 50 µg/mL) | > 149 µM | > 74.5 µM | 74.5 µM (≈ 50 µg/mL) | > 74.5 µM
24 | CCCCN1CCN(C(=S)SCCSC(=S)N2CCN(CCCC)CC2)CC1 | 0.5% |  |  |  |  |  |  | 
25 | CN1CCN(C(=S)SCCCSC(=S)N2CCN(C)CC2)CC1 | 0.5% |  |  |  |  |  |  | 
26 | O=[N+]([O-])c1ccc(N2CCN(C(=S)SSC(=S)N3CCN(c4ccc([N+](=O)[O-])cc4C(F)(F)F)CC3)CC2)c(C(F)(F)F)c1 | 0.1% | > 142 µM | > 71.3 µM | > 71.3 µM | > 142 µM | 71.3 µM (≈ 50 µg/mL) | > 71.3 µM | 35.6 µM (≈ 24.9 µg/mL)
27 | CCCCN1CCN(C(=S)SCSC(=S)N2CCN(CCCC)CC2)CC1 | 0.5% |  |  |  |  |  |  | 
28 | C=CCN1CCN(C(=S)SCCCSC(=S)N2CCN(CC=C)CC2)CC1 | 0.5% |  |  |  |  |  |  | 
29 | CC(C)(C)OC(=O)N1CCN(C(=S)SSC(=S)N2CCN(C(=O)OC(C)(C)C)CC2)CC1 | >1% | > 183 µM | > 91.7 µM | > 91.7 µM | > 183 µM | > 91.7 µM | > 91.7 µM | > 91.7 µM
30 | CS(=O)(=O)N1CCN(C(=S)SSC(=S)N2CCN(S(C)(=O)=O)CC2)CC1 | 1% | > 208 µM | > 104 µM | > 104 µM | > 208 µM | 52.1 µM (≈ 24.9 µg/mL) | > 104 µM | 104 µM (≈ 49.8 µg/mL)
31 | N#CCCCN1CCN(C(=S)SCCCSC(=S)N2CCN(CCCC#N)CC2)CC1 | 0.5% |  |  |  |  |  |  | 
32 | C=CCN1CCN(C(=S)SCCC)CC1 | >1% |  |  |  |  |  |  | 
33 | CN1CCN(C(=S)SCCSC(=S)N2CCN(C)CC2)CC1 | 0.5% |  |  |  |  |  |  | 
34 | CCCCN1CCN(C(=S)SCCC)CC1 | >1% |  |  |  |  |  |  | 
35 | CN1CCN(C(=S)SCSC(=S)N2CCN(C)CC2)CC1 | 0.5% |  |  |  |  |  |  | 
36 | CCCCN1CCN(C(=S)SCCCSC(=S)N2CCN(CCCC)CC2)CC1 | 0.5% |  |  |  |  |  |  | 
37 | N#CCCCN1CCN(C(=S)SCCSC(=S)N2CCN(CCCC#N)CC2)CC1 | 0.5% |  |  |  |  |  |  | 
